Bioassay records deposited in PubChem by several laboratories.
This is one part of a sample in which hits are shown more often than they occur.
bCat KO growth – beta-catenin-lacking colon tumor cell growth suppression. HCT116 beta-catenin knockout viability, CellTiter-Glo, 60 h; stronger effect = lower value. viability, % at 10 µM. 140,000 compounds, 1.5% hits;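 active means viability at or under a set limit, the compound median less 4 SD, cut at about 6% in these data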;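 further: 0% = Hyamine 1622 control at 20 µM and 100% = untreated cell control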
H69AR inhibit – blocks growth of human H69AR lung tumor cells | H69AR lung tumor viability, ATP luminescence, 72 h; stronger effect = lower value | 85,000 compounds, 6% hits | viability, % at 10 µM;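 active means viability at or below 40%; inactive means viability above 40%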;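 further: multidrug resistant small cell line overexpressing MRP-1 efflux transporter; 100% = mean luminescence of untreated control wells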
Lung fibro prol – blocks proliferation of human lung fibroblasts; LL 47 human lung fibroblast viability, ATP luminescence; stronger effect = lower value; viability, % at 10 µM; 85,000 compounds, 1.1% hits;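 active means viability at or below 50% in the single dose screen; inactive means viability above 50%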;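 further: compound exposure lasted 72 h before the ATP readout; 100% = median luminescence of untreated cell-only wells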
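Assay system: human lung fibroblast line LL 47, low passage. Input: 1,150 fibroblasts seeded per well. Times: overnight cell rest, 72 h compound treatment at 37 °C. Evaluation: % viability of median cell-only signal. Technique: luminescent ATP detection, CellTiter-Glo. Control set: cell-only wells, no compound.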
HUVEC inhibit – inhibitors of human endothelial cell proliferation. HUVEC proliferation, CellTiter-Glo luminescence, 72 h; stronger effect = lower value. viability, % at 10 µM (by protocol). 86,000 compounds, 1.1% hits;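 active means viability at or below 30%; inactive means viability above 30%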;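 further: 100% = median luminescence of DMSO-only cell control wells on each plate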
PTEN del growth – PTEN-deleted cell growth suppression; HCT116 PTEN-null viability, CellTiter-Glo, 60 h; stronger effect = lower value; viability, % at 10 µM; 140,000 compounds, 1.2% hits; AID 827;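 active means viability at or below a set limit, 4 SD under the median of all tested compounds, cut at about 3.7% in these data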;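 further: PTEN knockout HCT116 line with beta catenin targeted HCT116 as companion control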
Pyk2 oligo antag – Pyk2 (human) oligomerization antagonism. 99,000 compounds, 0.83% hits. AID 1347419. z-score (the deposit names both 25 µM and 10 µM). Q293 cells, Pyk2 FERM NanoBiT luminescence; stronger effect = lower value;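 active means Z-score of -3 or lower, scaled per plate to the spread of control and sample wells; inactive means z-score above -3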;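 further: negative z-score means lost luminescence so less FERM oligomerization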
Target sequence (Q14289 whole entry, looked up): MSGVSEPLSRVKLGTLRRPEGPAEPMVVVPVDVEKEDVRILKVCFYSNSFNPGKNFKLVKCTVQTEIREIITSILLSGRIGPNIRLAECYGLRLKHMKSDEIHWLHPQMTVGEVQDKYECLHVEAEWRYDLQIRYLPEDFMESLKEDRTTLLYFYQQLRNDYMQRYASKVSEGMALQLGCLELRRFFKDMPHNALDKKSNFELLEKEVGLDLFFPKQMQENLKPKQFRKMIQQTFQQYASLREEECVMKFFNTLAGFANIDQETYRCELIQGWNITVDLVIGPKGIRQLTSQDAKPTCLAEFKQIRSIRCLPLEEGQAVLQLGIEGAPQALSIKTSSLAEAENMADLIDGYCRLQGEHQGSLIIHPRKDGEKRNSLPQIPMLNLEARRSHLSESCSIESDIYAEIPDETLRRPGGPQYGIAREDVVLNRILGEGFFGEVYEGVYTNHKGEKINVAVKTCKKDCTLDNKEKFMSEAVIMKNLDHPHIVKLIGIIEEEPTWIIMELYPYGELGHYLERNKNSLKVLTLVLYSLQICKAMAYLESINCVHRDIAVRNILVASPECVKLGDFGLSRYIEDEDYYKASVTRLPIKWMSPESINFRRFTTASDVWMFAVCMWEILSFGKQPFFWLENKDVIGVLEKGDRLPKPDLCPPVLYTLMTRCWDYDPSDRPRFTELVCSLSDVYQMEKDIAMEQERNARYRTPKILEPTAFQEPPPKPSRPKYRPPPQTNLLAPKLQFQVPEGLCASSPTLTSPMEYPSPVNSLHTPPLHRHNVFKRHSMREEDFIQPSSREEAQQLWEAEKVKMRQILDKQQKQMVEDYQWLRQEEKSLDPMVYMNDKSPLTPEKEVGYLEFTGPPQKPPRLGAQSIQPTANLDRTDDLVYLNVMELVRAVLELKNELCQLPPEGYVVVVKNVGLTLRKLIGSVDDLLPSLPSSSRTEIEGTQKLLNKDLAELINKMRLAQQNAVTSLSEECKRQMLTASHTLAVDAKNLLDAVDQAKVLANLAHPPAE
An asterisk follows results filed as active; . = no result shown.

SMILES	bCat KO growth	H69AR inhibit	Lung fibro prol	HUVEC inhibit	PTEN del growth	Pyk2 oligo antag
O=C(c1ccc(Cl)c(S(=O)(=O)NCc2ccco2)c1)N1CCN(c2ccc(F)cc2)CC1	82	68	96	102	86	0.01
O=C(NC1CCCc2ccccc21)c1cncc(Br)c1 (configuration not stated)	108	86	107	117	99	0.09
CCOc1ccc(-c2nc(S(=O)(=O)c3ccccc3)c(NCc3cccnc3)o2)cc1	116	92	105	115	106	-3.3*
Cc1ccccc1C(=O)Nc1ccc(N2CCOCC2)nc1	103	.	.	.	111	0.01
CCOc1ccc2nc(NC(=O)CSC3=NCCS3)sc2c1	84	1.1*	92	59	81	0.94
Cc1cccc(N2C(=O)CCC2=O)n1	91	.	.	.	91	-0.36
CC1(C)CC(=O)C2=C(C1)N(c1cccc(Cl)c1)C(=O)NC2(C(F)(F)F)C(F)(F)F	94	.	.	.	95	0.78
CN(C)C(=O)c1ccc2c(c1[N+](=O)[O-])C(=O)c1ccccc1C2=O	2.0*	.	.	.	1.7*	.
Clc1cccc(Cl)c1Cn1cnc2c(N3CCCCCC3)ncnc21	58	71	83	64	62	-3.4*
O=C(Cn1c(NCCO)nc2ccccc21)NCCc1ccc(F)cc1	104	95	98	106	93	1.6
Cc1cc(C)n(/N=C/c2ccc(C(C)C)cc2)c(=O)c1C#N	84	.	.	.	84	.
Cc1ccc(NC(=O)Cc2ncc(C(F)(F)F)cc2Cl)cc1Cl	98	.	.	.	87	-0.08
COc1ccc2c(C)c(C(=O)NCC(C)O)oc2c1OC (configuration not stated)	106	.	.	.	106	1.5
O=C(CCC1CCCC1)c1c(O)c2ccccc2oc1=O	84	81	91	1.8*	88	.
CCOc1ccc(NC(=O)c2ccc(NC(=O)c3cn4c5c(c(N6CCN(C)CC6)c(F)cc5c3=O)OCC4C)cc2)cc1 (configuration not stated)	2.3*	.	.	.	2.2*	.
C=CCNS(=O)(=O)CC12CCC(CC1=O)C2(C)C (configuration not stated)	95	89	102	99	100	-1
Nc1c(Cl)ncnc1N/N=C/c1ccnc2ccccc12	96	.	.	.	97	.
CC(=O)Nc1ccc(N=Cc2ccc[nH]2)cc1	102	.	.	.	94	0.27
c1ccc2c(-c3ccncc3)c[nH]c2c1	94	85	106	82	93	0.49
CN(C1CCCCC1)S(=O)(=O)c1ccc2c(c1)c(=O)c(C(=O)N1CCc3ccccc3C1)cn2C	82	5.9*	91	93	86	0.34
COc1ccc(OC)c(C(c2nnnn2C2CCCC2)N2CCN(c3ccccc3F)CC2)c1 (configuration not stated)	45	85	89	116	37	-3.8*
COC(=O)c1sccc1NC(=O)c1cc(-c2cccc(C)c2)nc2ccccc12	2.0*	.	.	.	0.8*	0.82
CCOC(=O)Cn1c(=O)c2c(nc(Br)n2Cc2ccc(Cl)cc2)n(C)c1=O	.	85	87	92	.	.
O=C(CCl)Nc1cccc(-c2cnc3ccccc3n2)c1	5.1*	1.5*	2.7*	4.1*	3.0*	0.35
COc1cccc(-n2c(C)c(C(C)=O)c(C(C)=O)c2C)c1	96	70	106	101	102	-0.01
SMILES	bCat KO growth	H69AR inhibit	Lung fibro prol	HUVEC inhibit	PTEN del growth	Pyk2 oligo antag
Cc1cc(C)cc(Nc2cc(=O)n(C3CCCCC3)c(=O)[nH]2)c1	77	39*	89	73	75	-1
N=c1c2c(-c3ccccc3)c(-c3ccccc3)n(Cc3ccco3)c2ncn1Cc1ccco1	1.5*	1.4*	.	2.7*	1.4*	-2.1
c1coc(CN(Cc2ccco2)c2ncnc3c2oc2ccccc23)c1	28	22*	84	56	21	-2
Clc1ccccc1OCCCCn1ccnc1	95	88	96	103	96	0.32
COc1cc(C(=O)NCCOc2cc(C)cc(C)c2)c(Br)c(OC)c1OC	50	.	.	.	48	-1.5
COc1ccc(-n2c(SCCC#N)nnc2-c2cc(Cl)ccc2OC)cc1Cl	18	24*	62	51	12	-0.79
COc1ccc(S(=O)(=O)Cc2ccc(C(=O)N3CCN(c4cccc(C)c4C)CC3)o2)cc1	12	23*	71	53	14	.
